# The source made the active and inactive calls. No cut-off for these calls is given here.
# Assays:
# BJAB = assay: Antiproliferative activity against human BJAB cells after 4 days; type: functional, cell-based
# HCT-116 [1] = assay: Cell cycle arrest in human HCT116 cells assessed as reduction in cell levels at S-phase at 0.001 to 10 uM after 24 hrs EdU-staining based high content imaging analysis; type: functional
# Method in brief: (§1)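 HCT-116 cells plated on poly-lysine-coated plates overnight, then treated 24 h with compound (DMSO stock diluted into McCoy's medium with 10% FBS). EdU labelling of newly synthesized DNA, 4% formaldehyde fixation, then high-content imaging in three fluorescent channels for total cell count, DNA content and S-phase cells. Means of three biological replicates, SEM.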
# HCT-116 [2] = assay: Cell cycle arrest in human HCT116 cells assessed as reduction in cell levels at S/G2 phase at 0.001 to 10 uM after 24 hrs by EdU-staining based high content imaging analysis; type: functional; method in brief: as §1
# HCT-116 [3] = assay: Cell cycle arrest in human HCT116 cells assessed as accumulation at G0/G1 phase at 0.001 to 10 uM after 24 hrs by EdU-staining based high content imaging analysis; type: functional; method in brief: as §1
# HCT-116 [4] = assay: Cell cycle arrest in human HCT116 cells assessed as reduction in cell levels at M-phase at 0.001 to 10 uM after 24 hrs by EdU-staining based high content imaging analysis; type: functional; method in brief: as §1
# [5] = Homo sapiens, BJAB, 96 h, read-out: EC50
Structure (SMILES),EC50 (BJAB; [5]) [µM],also measured
Cc1nn(-c2nc(-c3ccc(Cl)c(Cl)c3)c(SC(C)C)s2)c(C(=O)O)c1-c1cccc(C(F)(F)F)c1,22,
CNc1cc(-c2c(C)nn(-c3nc(-c4ccc(Cl)c(Cl)c4)c(SC(C)C)s3)c2C(=O)O)ccn1,18,
Cc1nn(-c2nc(-c3ccc(Cl)c(Cl)c3)c(SC(C)C)s2)c(C(=O)O)c1-c1ccccc1,3 to 3.4,
Cc1nn(-c2nc(-c3ccc(Cl)c(Cl)c3)c(SC(C)C)s2)c(C(=O)O)c1-c1ccc(C(F)(F)F)cc1,3.5,
Cc1nn(-c2nc(-c3ccc(Cl)c(Cl)c3)c(SC(C)C)s2)c(C(=O)O)c1Cc1ccccc1[N+](=O)[O-],20,
COc1cccc(-c2c(C)nn(-c3nc(-c4ccc(Cl)c(Cl)c4)c(SC(C)C)s3)c2C(=O)O)c1,14,
COC(=O)c1c(Cc2ccccc2[N+](=O)[O-])c(C)nn1-c1nc(-c2ccc(Cl)c(Cl)c2)c(SC(C)C)s1,93,
COc1cc(-c2c(C)nn(-c3nc(-c4ccc(Cl)c(Cl)c4)c(SC(C)C)s3)c2C(=O)O)cc(C(F)(F)F)c1,1.38,
Cc1nn(-c2nc(-c3ccc(Cl)c(Cl)c3)c(SC(C)C)s2)c(C(=O)O)c1-c1cncnc1,22,
Cc1ccc(-c2c(C)nn(-c3nc(-c4ccc(Cl)c(Cl)c4)c(SC(C)C)s3)c2C(=O)O)cc1,3.8,
Cc1nn(-c2nc(-c3ccc(Cl)c(Cl)c3)c(SC(C)C)s2)c(C(=O)O)c1-c1ccccc1C(F)(F)F,5.2,
Cc1nn(-c2nc(-c3ccc(Cl)c(Cl)c3)c(SC(C)C)s2)c(C(=O)O)c1-c1ccccc1Cl,13.1,
COc1ccc(-c2c(C)nn(-c3nc(-c4ccc(Cl)c(Cl)c4)c(SC(C)C)s3)c2C(=O)O)cc1,2.1,
Cc1nn(-c2nc(-c3ccc(Cl)c(Cl)c3)c(SC(C)C)s2)c(C(=O)O)c1-c1cccc(Cl)c1C,5.1,
COc1ccccc1-c1c(C)nn(-c2nc(-c3ccc(Cl)c(Cl)c3)c(SC(C)C)s2)c1C(=O)O,14.7,
Cc1cc(-c2c(C)nn(-c3nc(-c4ccc(Cl)c(Cl)c4)c(SC(C)C)s3)c2C(=O)O)cc(C)n1,0.58,
Cc1nn(-c2nc(-c3ccc(Cl)c(Cl)c3)c(SC(C)C)s2)c(C(=O)O)c1-c1cccc(Cl)c1,13.6,
Cc1nn(-c2nc(-c3ccc(Cl)c(Cl)c3)c(SC(C)C)s2)c(C(=O)O)c1-c1ccc(Cl)cc1,2.5,
Cc1nn(-c2nc(-c3ccc(Cl)c(Cl)c3)c(SC(C)C)s2)c(C(=O)O)c1-c1ccncc1,5.9,
Cc1cc(C#N)cc(-c2c(C)nn(-c3nc(-c4ccc(Cl)c(Cl)c4)c(SC(C)C)s3)c2C(=O)O)c1,4.8,
Cc1nn(-c2nc(-c3ccc(Cl)c(Cl)c3)c(SC(C)C)s2)c(C(=O)O)c1-c1cnccn1,14,Activity (HCT-116 [1]): Active
Cc1nn(-c2nc(-c3ccc(Cl)c(Cl)c3)c(SC(C)C)s2)c(C(=O)O)c1-c1cncc(C#N)c1,20,

Structure (SMILES),EC50 (BJAB; [5]) [µM],also measured
Cc1ccccc1-c1c(C)nn(-c2nc(-c3ccc(Cl)c(Cl)c3)c(SC(C)C)s2)c1C(=O)O,5.5,
COc1cc(C#N)cc(-c2c(C)nn(-c3nc(-c4ccc(Cl)c(Cl)c4)c(SC(C)C)s3)c2C(=O)O)c1,5.2,
Cc1cc(C)cc(-c2c(C)nn(-c3nc(-c4ccc(Cl)c(Cl)c4)c(SC(C)C)s3)c2C(=O)O)c1,2.7,
CCSc1sc(-n2nc(C)c(Cc3ccccc3[N+](=O)[O-])c2C(=O)O)nc1-c1ccc(Cl)c(Cl)c1,59,
O=C(O)/C(Cc1ccccc1[N+](=O)[O-])=N\Nc1nc(-c2ccc(Cl)c(Cl)c2)cs1,,"IC50 (BJAB; Homo sapiens, BJAB, 96 h): 20 µM"
Cc1nn(-c2nc(-c3cccnc3)c(SC(C)C)s2)c(C(=O)O)c1-c1cc(Cl)cc(Cl)c1,,EC50 (BJAB; bjab): Not Active
Cc1nn(-c2nc(-c3ccc(Cl)c(Cl)c3)c(SC(C)C)s2)c(C(=O)O)c1-c1cc(C#N)cc(C(F)(F)F)c1,3.6,
Cc1nn(-c2nc(-c3ccc(Cl)c(Cl)c3)c(SC(C)C)s2)c(C(=O)O)c1-c1cccc(F)c1,0.9,
Cc1nn(-c2nc(-c3ccc(Cl)c(Cl)c3)c(SC(C)C)s2)c(C(=O)O)c1-c1cccnc1,12,
CCOc1ncccc1-c1c(C)nn(-c2nc(-c3ccc(Cl)c(Cl)c3)c(SC(C)C)s2)c1C(=O)O,11,
Cc1cccc(-c2c(C)nn(-c3nc(-c4ccc(Cl)c(Cl)c4)c(SC(C)C)s3)c2C(=O)O)c1,17,
Cc1cc(Cl)cc(-c2c(C)nn(-c3nc(-c4ccc(Cl)c(Cl)c4)c(SC(C)C)s3)c2C(=O)O)c1,0.663,
Cc1nn(-c2nc(-c3ccc(Cl)c(Cl)c3)c(SC(C)C)s2)c(C(=O)O)c1-c1cnn(C)c1,6.8,
CC(=O)Nc1ccc(-c2c(C)nn(-c3nc(-c4ccc(Cl)c(Cl)c4)c(SC(C)C)s3)c2C(=O)O)cc1,139,Activity (HCT-116 [1]): inactive; Activity (HCT-116 [2]): inactive; Activity (HCT-116 [3]): inactive; Activity (HCT-116 [4]): inactive
Cc1nn(-c2nc(-c3ccc4nccn4c3)c(SC(C)C)s2)c(C(=O)O)c1-c1cc(Cl)cc(Cl)c1,,EC50 (BJAB; bjab): Not Active
COC(=O)c1c(Cc2ccccc2[N+](=O)[O-])c(C)nn1-c1nc(-c2ccc(Cl)c(Cl)c2)cs1,377,
Cc1nn(-c2nc(-c3ccc(Cl)c(Cl)c3)c(SC(C)C)s2)c(C(=O)O)c1-c1cc(C(F)(F)F)cc(C(F)(F)F)c1,1.8,
COc1cncc(-c2c(C)nn(-c3nc(-c4ccc(Cl)c(Cl)c4)c(SC(C)C)s3)c2C(=O)O)c1,21,
CCSc1sc(-n2nc(C)c(Cc3ccccc3[N+](=O)[O-])c2C(=O)OC)nc1-c1ccc(Cl)c(Cl)c1,106,
COc1ccc(C)cc1-c1c(C)nn(-c2nc(-c3ccc(Cl)c(Cl)c3)c(SC(C)C)s2)c1C(=O)O,9.5,
Cc1nn(-c2nc(-c3ccc(Cl)c(Cl)c3)c(SC(C)C)s2)c(C(=O)O)c1-c1ccccc1[N+](=O)[O-],4.7,
COc1cc(Cl)cc(-c2c(C)nn(-c3nc(-c4ccc(Cl)c(Cl)c4)c(SC(C)C)s3)c2C(=O)O)c1,0.76,

# — ChEMBL document CHEMBL4219038, “1-Thiazol-2-yl-N-3-methyl-1H-pyrozole-5-carboxylic acid derivatives as antitumor agents” (Bioorg Med Chem Lett, 2017)
